Reference: ChEMBL document CHEMBL4145627, “Expansion of cat-ELCCA for the Discovery of Small Molecule Inhibitors of the Pre-let-7-Lin28 RNA-Protein Interaction” (ACS Med Chem Lett, 2018)
Activity calls are given as the source filed them. No cut-off for these calls is given here.

What was measured:
[1] = target: T1, Protein lin-28 homolog A (Mus musculus, UniProt Q8K3Y3); assay: (§1) Binding affinity to mouse N-terminal Halo-fused/biotin-labelled Lin28A expressed in Escherichia coli BL21(DE3) assessed as inhibition of protein interaction with pre-Let-7d microRNA measured after 1 hr by cat-ELCCA
T1 sequence (Q8K3Y3 whole entry): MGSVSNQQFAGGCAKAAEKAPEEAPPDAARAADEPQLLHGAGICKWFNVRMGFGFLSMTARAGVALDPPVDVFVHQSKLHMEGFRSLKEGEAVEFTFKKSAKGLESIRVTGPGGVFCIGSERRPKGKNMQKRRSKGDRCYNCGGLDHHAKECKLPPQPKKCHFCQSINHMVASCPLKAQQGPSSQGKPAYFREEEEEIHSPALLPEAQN
Procedure, shortened: (§2)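 Biotinylated HaloTag-mLin28A (10 μL of 200 nM in storage buffer) immobilized on streptavidin plates overnight at 4 °C. TCO-pre-let-7d (200 nM in binding buffer) added with compound, 5% DMSO final, 1 h at 25 °C. Then mTet-HRP (750 nM) click for 1 h at 25 °C, washes, chemiluminescent read. CRCs were eight points, 3.3–120 μM.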

[2] = target: T2, Protein lin-28 homolog A (Mus musculus) (UniProt Q8K3Y3); assay: as §1; procedure, shortened: as §2
T2 sequence (whole entry): T1 sequence (Q8K3Y3 whole entry)

[3] = target: T2, Protein lin-28 homolog A (Mus musculus); assay: Binding affinity to mouse N-terminal Halo-fused/biotin-labelled Lin28A expressed in Escherichia coli BL21(DE3) assessed as inhibition of protein interaction with pre-Let-7d microRNA by electrophoretic mobility shift assay
[4] = target: T3, Protein lin-28 homolog B (Homo sapiens) (UniProt Q6ZN17); assay: Binding affinity to human N-terminal Halo-fused/biotin-labelled Lin28B expressed in Escherichia coli BL21(DE3) assessed as inhibition of protein interaction with pre-Let-7d microRNA measured after 1 hr by cat-ELCCA
T3 sequence (whole entry): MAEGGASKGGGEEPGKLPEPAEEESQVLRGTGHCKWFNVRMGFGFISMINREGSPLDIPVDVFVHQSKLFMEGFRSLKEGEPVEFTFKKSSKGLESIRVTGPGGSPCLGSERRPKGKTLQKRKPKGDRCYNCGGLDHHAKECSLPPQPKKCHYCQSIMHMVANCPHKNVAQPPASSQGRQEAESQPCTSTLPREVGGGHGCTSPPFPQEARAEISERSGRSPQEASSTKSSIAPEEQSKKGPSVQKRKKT
Procedure, shortened: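 Human Lin28B, cloned from A549 cDNA as a HaloTag fusion, expressed in E. coli (IPTG 500 μM, overnight 37 °C), Ni-NTA purified, biotinylated with Biotin-PEG7-HaloTag ligand (10 equiv, overnight 4 °C), immobilized on streptavidin plates. TCO-labelled pre-let-7d plus compound in Tris binding buffer with ZnCl₂ and β-mercaptoethanol, 5% DMSO final, 25 °C 1 h. Bound RNA detected by mTet-HRP click chemistry and chemiluminescence. IC50 from curves.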

[5] = target: T2, Protein lin-28 homolog A (Mus musculus); assay: Binding affinity to mouse N-terminal Halo-fused/biotin-labelled Lin28A expressed in Escherichia coli BL21(DE3) assessed as inhibition of protein interaction with pre-Let-7a microRNA at 20 to 50 uM by electrophoretic mobility shift assay
[6] = target: T2, Protein lin-28 homolog A (Mus musculus); assay: Binding affinity to mouse N-terminal Halo-fused/biotin-labelled Lin28A expressed in Escherichia coli BL21(DE3) at 18.7 to 75 uM by surface plasmon resonance analysis
Procedure, shortened: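 SPR on BioCap chip with biotinylated HaloTag-Lin28A immobilized at 2,300 RU. Running buffer: 50 mM Tris pH 7.6, 150 mM NaCl, 1 mM β-ME, 5% glycerol, 0.05% Tween-20, 1 mM ZnCl₂, 5% DMSO. Analytes at 75, 37.5, 18.7 μM, injected 50 μL at 50 μL/min; regeneration between cycles.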

[7] = Binding affinity to synthetic biotinylated pre-let-7d microRNA at 6.25 to 100 uM by surface plasmon resonance analysis
Procedure, shortened: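 SPR with biotinylated pre-let-7d immobilized at 2,300 RU on BioCap chip. Analytes at 100, 50, 25, 12.5, 6.25 μM, injected 30 μL at 30 μL/min; regeneration between cycles.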

[8] = target: Endoribonuclease Dicer (Homo sapiens) (UniProt Q9UPY3); assay: Binding affinity to dicer (unknown origin) assessed as inhibition of dicer-meditated pre-let-7d microRNA maturation at 100 uM by electrophoretic mobility shift assay
Chain of Endoribonuclease Dicer (Homo sapiens) (Q9UPY3 whole entry): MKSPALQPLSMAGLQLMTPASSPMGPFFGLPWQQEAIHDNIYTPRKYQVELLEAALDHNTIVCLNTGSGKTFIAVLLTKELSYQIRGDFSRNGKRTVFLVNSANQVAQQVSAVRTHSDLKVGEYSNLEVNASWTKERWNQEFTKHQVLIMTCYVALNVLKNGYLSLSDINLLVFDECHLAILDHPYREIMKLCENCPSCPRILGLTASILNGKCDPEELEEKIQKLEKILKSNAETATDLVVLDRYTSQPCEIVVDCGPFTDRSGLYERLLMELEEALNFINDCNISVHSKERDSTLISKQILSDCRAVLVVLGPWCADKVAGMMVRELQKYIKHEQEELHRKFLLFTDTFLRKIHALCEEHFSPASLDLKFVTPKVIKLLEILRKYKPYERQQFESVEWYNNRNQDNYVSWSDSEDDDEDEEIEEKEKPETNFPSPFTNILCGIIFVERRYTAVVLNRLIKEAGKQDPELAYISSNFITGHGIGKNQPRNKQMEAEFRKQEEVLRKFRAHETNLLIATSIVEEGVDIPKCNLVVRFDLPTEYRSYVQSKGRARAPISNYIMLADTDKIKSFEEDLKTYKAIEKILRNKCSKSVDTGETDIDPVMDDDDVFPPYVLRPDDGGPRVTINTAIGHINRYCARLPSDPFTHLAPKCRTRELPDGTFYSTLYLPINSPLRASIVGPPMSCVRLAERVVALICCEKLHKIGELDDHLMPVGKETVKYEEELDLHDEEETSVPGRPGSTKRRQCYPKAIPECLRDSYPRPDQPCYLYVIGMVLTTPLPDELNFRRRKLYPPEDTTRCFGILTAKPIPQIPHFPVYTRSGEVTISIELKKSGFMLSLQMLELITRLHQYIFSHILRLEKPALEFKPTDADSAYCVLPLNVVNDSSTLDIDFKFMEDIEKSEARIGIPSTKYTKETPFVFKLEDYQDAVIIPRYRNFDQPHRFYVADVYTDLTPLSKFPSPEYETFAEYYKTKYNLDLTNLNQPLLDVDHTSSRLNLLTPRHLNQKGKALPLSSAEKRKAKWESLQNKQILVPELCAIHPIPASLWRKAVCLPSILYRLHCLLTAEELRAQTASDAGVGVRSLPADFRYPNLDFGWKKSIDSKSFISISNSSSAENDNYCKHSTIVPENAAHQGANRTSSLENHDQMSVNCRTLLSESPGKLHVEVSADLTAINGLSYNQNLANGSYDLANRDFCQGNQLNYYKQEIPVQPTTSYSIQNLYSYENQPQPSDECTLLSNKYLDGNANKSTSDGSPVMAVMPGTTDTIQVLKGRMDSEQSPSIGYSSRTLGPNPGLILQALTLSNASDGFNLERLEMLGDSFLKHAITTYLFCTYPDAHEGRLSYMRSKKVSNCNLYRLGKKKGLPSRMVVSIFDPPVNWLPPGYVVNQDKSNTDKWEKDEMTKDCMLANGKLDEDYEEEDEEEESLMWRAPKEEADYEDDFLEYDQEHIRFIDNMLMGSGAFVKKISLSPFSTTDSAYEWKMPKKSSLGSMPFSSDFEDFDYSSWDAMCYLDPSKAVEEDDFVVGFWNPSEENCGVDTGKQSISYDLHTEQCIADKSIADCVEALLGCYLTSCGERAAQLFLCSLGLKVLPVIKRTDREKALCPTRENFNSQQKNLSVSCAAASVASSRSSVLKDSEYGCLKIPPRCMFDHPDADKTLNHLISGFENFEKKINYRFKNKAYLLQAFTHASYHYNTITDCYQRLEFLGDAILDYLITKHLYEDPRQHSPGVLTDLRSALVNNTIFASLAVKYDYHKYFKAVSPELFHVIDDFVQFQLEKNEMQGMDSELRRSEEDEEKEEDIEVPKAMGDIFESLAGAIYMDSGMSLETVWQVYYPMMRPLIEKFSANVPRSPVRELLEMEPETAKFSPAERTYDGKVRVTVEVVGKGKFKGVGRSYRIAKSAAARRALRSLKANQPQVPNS
Procedure, shortened: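 Dicer-mediated pre-let-7d maturation tested with compound at 100 μM; samples run with and without Dicer; procedure cited to earlier work.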

[9] = target: Eukaryotic translation initiation factor 4E/Eukaryotic translation initiation factor 4E-binding protein 1 (Homo sapiens) (UniProt P06730+Q13541); assay: Inhibition of eIF4E-4E-BP1 (unknown origin) interaction at 100 uM by cat-ELCCA; format: protein assay
Chain of Eukaryotic translation initiation factor 4E/Eukaryotic translation initiation factor 4E-binding protein 1 (Homo sapiens) (P06730 2-217 limits assumed): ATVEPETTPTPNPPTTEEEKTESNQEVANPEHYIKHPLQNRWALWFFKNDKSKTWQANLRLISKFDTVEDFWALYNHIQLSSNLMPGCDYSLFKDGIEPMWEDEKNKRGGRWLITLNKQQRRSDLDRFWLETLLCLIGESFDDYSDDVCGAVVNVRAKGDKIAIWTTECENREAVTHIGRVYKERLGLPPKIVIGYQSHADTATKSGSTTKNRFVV
Chain of Eukaryotic translation initiation factor 4E/Eukaryotic translation initiation factor 4E-binding protein 1 (Homo sapiens) (Q13541 2-118 partner limits assumed): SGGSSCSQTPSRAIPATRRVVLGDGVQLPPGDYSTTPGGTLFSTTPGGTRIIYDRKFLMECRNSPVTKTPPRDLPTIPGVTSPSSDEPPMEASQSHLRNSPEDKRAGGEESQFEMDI
Procedure, shortened: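 Counter-screen: eIF4E–4E-BP1 interaction read by cat-ELCCA with compound at 100 μM; assay setup cited to earlier work.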

[10] = target: T2, Protein lin-28 homolog A (Mus musculus); assay: Binding affinity to mouse N-terminal Halo-fused/biotin-labelled Lin28A expressed in Escherichia coli BL21(DE3) assessed as inhibition of protein interaction with microRNA at 20 to 50 uM by electrophoretic mobility shift assay

Structure (SMILES)	IC50 [1] [µM]	also measured
O=S(=O)(Nc1ccccc1NS(=O)(=O)c1ccc(F)cc1)c1ccccc1	13.9	–
O=S(=O)(Nc1ccccc1NS(=O)(=O)c1ccc(F)cc1)c1ccc(F)cc1	28.3	–
COc1ccc(S(=O)(=O)Nc2ccccc2NS(=O)(=O)c2ccc(F)cc2)cc1	17.2	–
CC(=O)Nc1ccc(S(=O)(=O)Nc2ccccc2NS(=O)(=O)c2ccc(NC(C)=O)cc2)cc1	62.5	–
O=S(=O)(Nc1ccccc1NS(=O)(=O)c1cccc(Cl)c1)c1cccc(Cl)c1	5.7	–
Cc1ccc(NS(=O)(=O)c2cccc(Cl)c2)c(NS(=O)(=O)c2cccc(Cl)c2)c1	4.3	–
Cc1ccc(NS(=O)(=O)c2ccccc2)c(NS(=O)(=O)c2ccccc2)c1	28.8	–
O=S(=O)(Nc1ccccc1NS(=O)(=O)c1cccc(Br)c1)c1ccc(F)cc1	16.2	–
O=S(=O)(Nc1ccccc1NS(=O)(=O)c1ccc(Cl)cc1)c1ccc(F)cc1	27.3	–
Cc1ccc(NS(=O)(=O)c2ccc(Cl)cc2)c(NS(=O)(=O)c2ccc(Cl)cc2)c1	28.4	–
Nc1ccccc1NS(=O)(=O)c1ccccc1	–	inhibition [2]: inactive
O=S(=O)(Nc1ccccc1NS(=O)(=O)c1cccc(Cl)c1)c1ccc(F)cc1	10.8	–
Cc1ccc(S(=O)(=O)Nc2ccc(C)cc2NS(=O)(=O)c2ccc(F)cc2)cc1	11.7	–
COc1ccc(S(=O)(=O)Nc2ccccc2NS(=O)(=O)c2ccc(OC)cc2)cc1	16.7	–
O=C(Nc1ccccc1NC(=O)c1ccccc1)c1ccccc1	–	inhibition [2]: inactive
Cc1ccc(S(=O)(=O)Nc2ccc(F)cc2NS(=O)(=O)c2ccc(C)cc2)cc1	8.3	inhibition [3]: Active; inhibition [4]: Active; inhibition [5]: Active; Activity [6]: Active; Activity [7]: inactive; inhibition [8]: inactive; inhibition [9]: inactive; inhibition [10]: Active
O=S(=O)(Nc1cccc(NS(=O)(=O)c2ccccc2)c1)c1ccccc1	–	inhibition [2]: inactive
Cc1ccc(S(=O)(=O)Nc2ccc(C)cc2NS(=O)(=O)c2ccc(C)cc2)cc1	14.1	–
O=S(=O)(Nc1ccccc1NS(=O)(=O)c1ccccc1)c1ccccc1	32.2	–
Cc1ccc(NS(=O)(=O)c2ccc(F)cc2)c(NS(=O)(=O)c2ccc(F)cc2)c1	16.2	–
Cc1ccc(S(=O)(=O)Nc2ccccc2NS(=O)(=O)c2ccc(C)c(Cl)c2)cc1Cl	2.3	–
Cc1ccc(S(=O)(=O)Nc2ccc(F)cc2NS(=O)(=O)c2ccc(C)c(Cl)c2)cc1Cl	3.7	–
O=S(=O)(Nc1ccccc1NS(=O)(=O)c1ccc(Br)cc1)c1ccc(Br)cc1	17.5	–
O=S(=O)(c1ccccc1)N1CCN(S(=O)(=O)c2ccccc2)c2ccccc21	–	inhibition [2]: inactive
Cc1ccc(S(=O)(=O)Nc2ccc(C)cc2NS(=O)(=O)c2cccc(C(F)(F)F)c2)cc1	10.4	inhibition [3]: Active; inhibition [4]: Active; inhibition [5]: Active; inhibition [8]: inactive; inhibition [10]: Active
O=S(=O)(Nc1ccccc1NS(=O)(=O)c1ccc(Cl)cc1)c1ccc(Cl)cc1	27.5	–
